In ChEMBL document CHEMBL4680134, “Structural optimization of natural product nordihydroguaretic acid to discover novel analogues as AcrB inhibitors” (Eur J Med Chem, 2020):
The source made the active and inactive calls. The calls are words filed in the database; no cut-off is given here.

Experiments:
[1] = Growth inhibition of Escherichia coli BW25113 expressing AcrB at 512 ug/ml after 18 hrs by broth microdilution assay; conditions: dose 512 µg/ml
In short: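 MIC determined by 96-well broth microdilution in E. coli BW25113 expressing AcrB ((+)AcrB) and an isogenic acrB-deleted strain ((-)AcrB). Used to set the compound concentrations for synergy testing that produce no direct antibacterial effect.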

[2] = molecular target: T1, Multidrug efflux pump subunit AcrB (Escherichia coli (strain K12)) (UniProt P31224); test: Inhibition of AcrB in Escherichia coli BW25113 assessed as potentiation of chloramphenicol induced antibacterial activity by measuring chloramphenicol MIC at 8 ug/ml measured after 18 hrs by checkerboard titration method (reference value: 8 ug/ml); conditions: dose 8.0 µg/ml
T1 sequence (whole entry): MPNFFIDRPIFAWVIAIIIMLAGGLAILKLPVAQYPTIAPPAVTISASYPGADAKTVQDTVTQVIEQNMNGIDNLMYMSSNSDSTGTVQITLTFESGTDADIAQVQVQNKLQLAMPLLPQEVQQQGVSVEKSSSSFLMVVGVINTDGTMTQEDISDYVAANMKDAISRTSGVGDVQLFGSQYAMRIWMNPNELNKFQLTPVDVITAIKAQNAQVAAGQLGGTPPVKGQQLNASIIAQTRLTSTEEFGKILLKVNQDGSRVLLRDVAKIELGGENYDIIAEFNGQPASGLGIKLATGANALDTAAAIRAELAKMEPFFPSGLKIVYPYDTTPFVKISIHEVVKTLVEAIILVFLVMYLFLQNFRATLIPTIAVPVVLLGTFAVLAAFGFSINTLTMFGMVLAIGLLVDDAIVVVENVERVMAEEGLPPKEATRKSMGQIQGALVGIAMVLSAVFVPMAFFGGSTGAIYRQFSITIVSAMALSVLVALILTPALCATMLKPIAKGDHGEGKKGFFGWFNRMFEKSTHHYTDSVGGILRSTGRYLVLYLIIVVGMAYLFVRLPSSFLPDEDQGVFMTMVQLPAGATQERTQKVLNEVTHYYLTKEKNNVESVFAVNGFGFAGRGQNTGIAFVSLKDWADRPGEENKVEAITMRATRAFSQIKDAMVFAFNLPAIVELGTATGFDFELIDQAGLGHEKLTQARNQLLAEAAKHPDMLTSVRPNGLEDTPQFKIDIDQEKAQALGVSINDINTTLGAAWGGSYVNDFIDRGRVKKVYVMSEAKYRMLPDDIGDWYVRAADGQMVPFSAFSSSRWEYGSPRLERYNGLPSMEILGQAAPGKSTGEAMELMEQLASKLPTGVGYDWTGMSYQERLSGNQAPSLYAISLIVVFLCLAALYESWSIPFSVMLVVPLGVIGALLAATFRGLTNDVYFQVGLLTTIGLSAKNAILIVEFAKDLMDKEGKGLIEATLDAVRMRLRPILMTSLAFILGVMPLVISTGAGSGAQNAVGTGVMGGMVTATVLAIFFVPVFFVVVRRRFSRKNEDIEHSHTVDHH

[3] = molecular target: T1, Multidrug efflux pump subunit AcrB (Escherichia coli (strain K12)); test: Inhibition of AcrB in Escherichia coli BW25113 assessed as potentiation of erythromycin induced antibacterial activity by measuring erythromycin MIC at 8 ug/ml measured after 18 hrs by checkerboard titration method (reference value: 64 ug/ml); conditions: dose 8.0 µg/ml
[4] = molecular target: T1, Multidrug efflux pump subunit AcrB (Escherichia coli (strain K12)); test: Inhibition of AcrB in Escherichia coli BW25113 assessed as potentiation of tetraphenylphosphonium induced antibacterial activity by measuring tetraphenylphosphonium MIC at 128 ug/ml measured after 18 hrs by checkerboard titration method (reference value: 1024 ug/ml); conditions: dose 128.0 µg/ml
[5] = molecular target: T1, Multidrug efflux pump subunit AcrB (Escherichia coli (strain K12)); test: Inhibition of AcrB in Escherichia coli BW25113 assessed as potentiation of levofloxacin induced antibacterial activity by measuring levofloxacin MIC at 32 ug/ml measured after 18 hrs by checkerboard titration method (reference value: 0.06 ug/ml); conditions: dose 32.0 µg/ml
[6] = molecular target: T1, Multidrug efflux pump subunit AcrB (Escherichia coli (strain K12)); test: Inhibition of AcrB in Escherichia coli BW25113 assessed as potentiation of rifampicin induced antibacterial activity by measuring rifampicin MIC at 8 ug/ml measured after 18 hrs by checkerboard titration method (reference value: 16 ug/ml); conditions: dose 8.0 µg/ml
[7] = molecular target: T1, Multidrug efflux pump subunit AcrB (Escherichia coli (strain K12)); test: Inhibition of AcrB in Escherichia coli BW25113 assessed as potentiation of rifampicin induced antibacterial activity by measuring rifampicin MIC at 64 ug/ml measured after 18 hrs by checkerboard titration method (reference value: 16 ug/ml); conditions: dose 64.0 µg/ml
[8] = molecular target: T1, Multidrug efflux pump subunit AcrB (Escherichia coli (strain K12)); test: Inhibition of AcrB in Escherichia coli BW25113 assessed as potentiation of rifampicin induced antibacterial activity by measuring rifampicin MIC at 128 ug/ml measured after 18 hrs by checkerboard titration method (reference value: 16 ug/ml); conditions: dose 128.0 µg/ml
[9] = molecular target: T1, Multidrug efflux pump subunit AcrB (Escherichia coli (strain K12)); test: Inhibition of AcrB in Escherichia coli BW25113 assessed as reduction in glucose-induced nile red efflux at 50 to 100 uM preincubated for 15 mins followed by nile red addition and incubated for 3 hrs in shaker in presence of CCCP by fluorimetric analysis; conditions: dose 50-100 µM, time 195.0 min
In short: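 Whole-cell efflux: wild-type and ΔAcrB cells preloaded with Nile Red, with or without compound, before fluorescence readings. Efflux triggered at 100 s with 0.2% glucose and followed by fluorometry. The ΔAcrB strain marks maximal accumulation. Triplicate experiments with different cell batches.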

[10] = test system: Cell membrane; test: Induction of outer membrane permeabilization in wild type Escherichia coli BW25113 assessed as increase in nitrocefin hydrolysis at 128 ug/ml by spectrophotometry analysis; conditions: dose 128 µg/ml
In short: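 Outer-membrane permeability: intact E. coli treated with 10 µM CCCP to block nitrocefin efflux, then exposed to compound. Nitrocefin hydrolysis by periplasmic β-lactamase followed as increasing absorbance at 490 nm over time. Polymyxin B as permeabilizer control, untreated cells as baseline. Duplicate experiments on different days.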

[11] = molecular target: T1, Multidrug efflux pump subunit AcrB (Escherichia coli (strain K12)); test: Inhibition of AcrB in Escherichia coli BW25113 assessed as potentiation of erythromycin induced antibacterial activity by measuring erythromycin MIC at 256 ug/ml measured after 18 hrs by checkerboard titration method (reference value: 64 ug/ml); conditions: dose 256.0 µg/ml
[12] = molecular target: T1, Multidrug efflux pump subunit AcrB (Escherichia coli (strain K12)); test: Inhibition of AcrB in Escherichia coli BW25113 assessed as potentiation of levofloxacin induced antibacterial activity by measuring levofloxacin MIC at 256 ug/ml measured after 18 hrs by checkerboard titration method (reference value: 0.06 ug/ml); conditions: dose 256.0 µg/ml
[13] = molecular target: T1, Multidrug efflux pump subunit AcrB (Escherichia coli (strain K12)); test: Inhibition of AcrB in Escherichia coli BW25113 assessed as potentiation of rifampicin induced antibacterial activity by measuring rifampicin MIC at 256 ug/ml measured after 18 hrs by checkerboard titration method (reference value: 16 ug/ml); conditions: dose 256.0 µg/ml
[14] = molecular target: T1, Multidrug efflux pump subunit AcrB (Escherichia coli (strain K12)); test: Inhibition of AcrB in Escherichia coli BW25113 assessed as reduction in glucose-induced nile red efflux at 500 uM preincubated for 15 mins followed by nile red addition and incubated for 3 hrs in shaker in presence of CCCP by fluorimetric analysis; conditions: time 195.0 min
In short: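 Wild-type E. coli cells with active AcrB were preloaded with Nile Red, with or without compound, before fluorescence recording began. At 100 sec, 0.2% glucose was added to re-energize the cells and trigger efflux, which was followed by fluorometry. An acrB-deleted isogenic strain served as the maximum-accumulation (no-efflux) reference. Triplicate experiments used different cell batches.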

Row | SMILES | growth inhibition (GI) [1] | MIC [2] [µg/mL] | MIC [3] [µg/mL] | MIC [4] [µg/mL] | MIC [5] [µg/mL] | MIC [6] [µg/mL] | MIC [7] [µg/mL] | MIC [8] [µg/mL] | inhibition [9] | Activity [10] | MIC [11] [µg/mL] | MIC [12] [µg/mL] | MIC [13] [µg/mL] | inhibition [14]
1 | O=C(NCCc1ccc(O)c(O)c1)c1ccccc1O | Non-Toxic | 8 | 64 | 512 | 0.03 | 16 | 16 | 16 |  |  |  |  |  | 
2 | O=C(NCCc1ccc(O)c(O)c1)c1ccc(C(F)(F)F)cc1 | Non-Toxic | 8 | 64 | 1020 | 0.06 | 16 | 16 | 16 |  |  |  |  |  | 
3 | Cc1ccc(C(=O)NCCc2ccc(O)c(O)c2)cc1 |  | 8 | 64 |  | 0.06 | 16 | 16 | 16 | Active | Non-Toxic |  |  |  | 
4 | Oc1ccc(CCCCc2ccc(Br)cc2)cc1O | Non-Toxic |  |  | 512 | 0.06 |  | 16 | 16 | Active | Toxic | 64 | 0.06 | 16 | 
5 | Nc1ccccc1C(=O)NCCc1ccc(O)c(O)c1 | Non-Toxic | 8 | 64 | 512 | 0.06 | 16 | 16 | 16 |  | Non-Toxic |  |  |  | Active
6 | O=C(NCCc1ccc(O)c(O)c1)c1ccc(O)c(O)c1 | Non-Toxic | 8 | 64 | 512 | 0.06 | 16 | 16 | 16 |  |  |  |  |  | 
7 | Nc1cc(N)cc(C(=O)NCCc2ccc(O)c(O)c2)c1 | Non-Toxic | 8 | 64 | 512 | 0.06 | 16 | 16 | 16 |  | Non-Toxic |  |  |  | 
8 | O=C(NCCc1ccc(O)c(O)c1)c1ccc(Br)cc1 | Non-Toxic | 8 | 64 | 1020 | 0.06 | 16 | 16 | 16 |  |  |  |  |  | 
9 | Nc1ccc(C(=O)NCCc2ccc(O)c(O)c2)cc1 | Non-Toxic | 8 | 64 | 512 | 0.06 | 16 | 16 | 16 |  | Non-Toxic |  |  |  | Active
